Screening data (PubChem)
MrgX1 antagonist: human MrgX1 receptor antagonism, primary screen; AID 588676; B-score at 10 µM; actives 1.3% (n = 310,000); Q96LB2; MRGX1-HEK293 calcium flux, Fluo-4, BAM8-22 antagonism; active compounds read low;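 active = calcium-response B-score plate-corrected more than 3 library SD below zero, starting fluorescence within 5 deviations, no agonist response on first addition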;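 note: peak minus trough fluorescence over baseline after final BAM8-22 challenge near maximal dose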
Target sequence (Q96LB2 whole entry, looked up): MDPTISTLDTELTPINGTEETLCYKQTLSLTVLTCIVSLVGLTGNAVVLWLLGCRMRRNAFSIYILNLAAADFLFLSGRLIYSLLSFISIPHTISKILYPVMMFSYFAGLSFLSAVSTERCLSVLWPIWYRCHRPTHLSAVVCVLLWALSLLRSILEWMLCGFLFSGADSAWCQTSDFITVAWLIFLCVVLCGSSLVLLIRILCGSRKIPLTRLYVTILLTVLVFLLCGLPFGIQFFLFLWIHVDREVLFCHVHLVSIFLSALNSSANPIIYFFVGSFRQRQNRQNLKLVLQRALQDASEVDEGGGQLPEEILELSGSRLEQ
MrgX1 PAM: human MrgX1 positive allosteric modulation, primary screen; Q96LB2; MrgX1-HEK293, Fluo-4 calcium flux, FDSS; active compounds read high; B-score at 10 µM; actives 0.63% (n = 310,000);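 active = plate-corrected calcium response at least 3 library SD above typical, normal starting fluorescence, not activating the receptor alone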;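 note: compound read alongside a low EC10 to EC30 dose of BAM8-22 agonist; peak minus trough fluorescence over baseline measured at the second addition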
MrgX1 agonist: activates human MrgX1 receptor signaling | Q96LB2 | MrgX1-HEK293 cells, Fluo-4 calcium fluorescence, agonist mode; active compounds read high | B-score at 10 µM | actives 0.44% (n = 310,000);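 active = calcium response B-score plate-corrected fluorescence ratio at least 3 library SD, with starting fluorescence B-score inside 5 SD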
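Assay system: MrgX1-expressing HEK293 cells / Amount: fifteen thousand cells per well / Doses: test compound in the initial addition of three / Timing: cells plated overnight, dye loaded 0.5 h 37 °C, 0.5 h room temperature / Technique: kinetic calcium dye fluorescence, Fluo-4 NW / Control set: positive and negative controls per plate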
RGS4 act: RGS4 potentiation or activation. HEK293 M3R/inducible RGS4, carbachol calcium flux Fluo4; active compounds read low. B-score at 10 µM. actives 0.92% (n = 310,000). AID 463111;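 active = B-score of the integrated calcium signal more than 4 SD below the library mean, with starting fluorescence not abnormally high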;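 note: negative B-score means reduced calcium response which marks RGS4 activation or potentiation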
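System: HEK293 FlpIn-TREx cells, stable M3R, doxycycline-inducible RGS4. Timing: overnight RGS4 induction, 30 min dye load 37 °C, 20 min compound RT. Also added: carbachol, ECmax concentration. Measured by: Fluo4 fluorescence kinetic imaging of calcium. Evaluation: integrated calcium ratio converted to B score.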
RGS4 block: human RGS4 inhibition. HEK293 M3R/RGS4 inducible, Fluo-4 calcium flux; active compounds read high; triggered by carbachol at its EC20. AID 463165. B-score at 10 µM. actives 0.45% (n = 310,000);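 active = B-score, a plate-corrected calcium signal, over three deviations above library mean, with baseline fluorescence within five deviations of library mean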;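 note: RGS4 expression induced by doxycycline in cells with stable M3 receptor; B-score is computed from the integrated fluorescence ratio over baseline after carbachol; higher B-score means a larger calcium signal and so more RGS4 inhibition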
Target sequence (P49798 whole entry, looked up): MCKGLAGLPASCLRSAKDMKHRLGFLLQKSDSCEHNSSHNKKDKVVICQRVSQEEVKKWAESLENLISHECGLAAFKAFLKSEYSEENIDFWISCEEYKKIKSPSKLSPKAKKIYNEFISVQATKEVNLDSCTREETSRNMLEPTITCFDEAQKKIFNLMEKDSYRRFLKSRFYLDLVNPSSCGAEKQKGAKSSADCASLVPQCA
MrgX1 ant reconf: human MrgX1 receptor antagonism, re-confirmation screen; shares compounds with MrgX1 antagonist; MrgX1-HEK293, BAM8-22 calcium flux, Fluo-4; active compounds read low; remaining BAM8-22 calcium response % of control (active compounds read low), % at 10 µM; actives 19% (n = 2,300); AID 602420;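 active = remaining agonist calcium response no higher than 100% minus 3 SD of agonist-only control wells, with starting fluorescence near control levels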;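 note: agonist BAM8-22 given at a near maximal EC90 to ECmax level; peak minus minimum fluorescence divided by baseline after agonist addition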
HEK293 Ca flux: counter-screen for MrgX1 antagonists: effect in parental HEK293 cells; shares compounds with MrgX1 antagonist; Fluo-4 calcium fluorescence, FDSS; fluorescence ratio F(max-min)/F0 at 10 µM; actives 2% (n = 4,000); AID 624111;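 active = duplicate-averaged calcium fluorescence ratio at least three times the standard deviation of buffer wells, a nonspecific response in parental cells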
HEK293 Ca counter: MrgX1 allosteric activator counter-screen hit in parental HEK293 cells; parental HEK293 calcium flux, Fluo-4 fluorescence ratio; active compounds read high; fluorescence ratio F(max-min)/F0 at 10 µM; actives 0.4% (n = 4,000); shares compounds with MrgX1 antagonist;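 active = calcium fluorescence ratio, averaged over duplicates, at least 3 SD of the buffer-well ratio, meaning a nonspecific response in receptor-free cells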;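 note: untransfected parental HEK293 lacking MrgX1 used as counterscreen for MrgX1 allosteric activators; fluorescence change taken during the second addition on a kinetic imager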
HEK293 Ca cntr2: MrgX1 activator counter-screen hit in parental HEK293 cells | shares compounds with MrgX1 antagonist | Fluo-4 calcium fluorescence (FDSS); active compounds read high | fluorescence ratio F(max-min)/F0 at 10 µM | actives 8.7% (n = 4,000);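 active = calcium fluorescence ratio at least three times the spread of buffer wells, meaning a non-specific response in parental cells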
* hit, by the source's call; i = inactive; / = no result shown. Rows were chosen to be rich in hits. Some 3.5% of all compounds tested hit in one or more screens of this group.

SMILES	MrgX1 antagonist	MrgX1 PAM	MrgX1 agonist	RGS4 act	RGS4 block	MrgX1 ant reconf	HEK293 Ca flux	HEK293 Ca counter	HEK293 Ca cntr2
Clc1ccc(CNC2CCCC2)c(Cl)c1	i	i	i	i	i	/	/	/	/
CCn1nc(C)c(NC(=O)c2cc(Br)ccc2Cl)c1C	i	i	i	i	i	/	/	/	/
O=C(Nc1cc(C(F)(F)F)ccc1N1CCOCC1)c1ccco1	-4.54*	i	i	i	i	i	i	i	i
FC(F)(F)COc1ccc(-c2nnc(SCc3c(Cl)cccc3Cl)o2)cn1	i	i	i	i	i	/	/	/	/
COc1ccc(-c2cc(C(F)(F)F)n3ncc(C(=O)NCc4ccco4)c3n2)cc1	i	i	i	i	i	/	/	/	/
COC(=O)c1ccc(Oc2ccc(S(=O)(=O)N3CCCCC3)cc2N)cc1	-4.89*	i	i	i	i	i	i	i	i
Cc1cc(=O)n2c3ccccc3n(CC(O)CN3CCCC3)c2c1C#N (stereo not drawn)	-5.3*	i	i	i	i	i	i	i	i
COc1ccc(-n2cccc2/C=C2\C(=N)N3N=C(C(C)C)SC3=NC2=O)cc1	i	i	i	i	i	/	/	/	/
CCOc1cc(C(=O)NC(=S)Nn2cnnc2)cc(OCC)c1OCC	-4.53*	i	i	i	i	i	i	i	i
Cn1c(=O)[nH]c(=O)c2c1nc(SCC(O)CO)n2CCCc1ccccc1 (stereo not drawn)	i	i	i	i	i	/	/	/	/
CN1CCN(Cc2nc3ccccc3c(=O)n2CC#N)CC1	-5.61*	i	i	i	i	i	i	i	i
Fc1ccc(C(c2nnnn2Cc2cccs2)N2CCN(C3CCCC3)CC2)cc1 (stereo not drawn)	-7.06*	i	i	i	i	i	i	i	i
CN(C)C1C(=O)c2ccccc2C1=O	-4.96*	i	i	i	i	i	i	i	i
O=C(NCC1CC1(Cl)Cl)Nc1ccc(Cl)c(Cl)c1 (stereo not drawn)	-5.51*	i	i	i	i	i	i	i	i
C=CCc1c(C)nc2c(C(=O)O)cnn2c1C	-4.6*	i	i	i	i	i	i	i	i
COC(=O)CS(=O)(=O)c1cc(Br)cc2c1N(C(C)=O)CC2	-5.42*	i	i	i	i	i	i	i	65.3*
COc1ccc(CCNc2nc(N3CCOCC3)nc(N3CCOCC3)n2)cc1OC	-5.9*	i	i	i	i	i	i	i	i
CC(=O)c1c(C)[nH]c(C(=O)Nc2ccc(F)c(F)c2F)c1C	i	i	i	i	i	/	/	/	/
Oc1ccc(CNC2CCCCC2)cc1	i	i	i	i	i	/	/	/	/
COc1cc(C(=O)Nc2nnc(SC)s2)c([N+](=O)[O-])cc1OC	i	i	i	i	i	/	/	/	/
CCc1c(C)sc(NC(=O)c2ccoc2C)c1C(N)=O	-5.95*	i	i	i	i	i	i	i	i
Cc1ccc(CNc2oc(-c3cccs3)nc2C#N)cc1	-5.37*	i	i	i	i	i	i	i	i
CCNC(=S)Nc1ccc(Cl)cc1	-6.03*	i	i	i	i	i	i	i	i
O=Nc1ccc(NOC(=O)c2ccccc2)cc1	i	i	i	i	i	/	/	/	/
COc1ccc(NC(=O)c2cccc(S(=O)(=O)N3CCCCC3)c2)c(OC)c1	i	i	i	i	i	/	/	/	/
SMILES	MrgX1 antagonist	MrgX1 PAM	MrgX1 agonist	RGS4 act	RGS4 block	MrgX1 ant reconf	HEK293 Ca flux	HEK293 Ca counter	HEK293 Ca cntr2
NC(=S)N/N=C/c1ccc2cccc(OCc3ccccc3)c2n1	i	i	i	i	i	/	/	/	/
CCOC(=O)CNC(=O)CSc1ccc(-c2nc3ccccc3[nH]2)cn1	-4.77*	i	i	i	i	i	i	i	i
Cn1c(CC(=O)Nc2ccccc2)nnc1SCC(=O)NC1=NCCS1	i	i	i	i	i	/	/	/	/
CC1(c2ccccc2)NC(=O)N(CCOc2ccccc2)C1=O (stereo not drawn)	i	i	i	i	i	/	/	/	/
CC(C)c1ccc(C(=O)NNC(=O)c2ccncc2)cc1	i	i	i	i	i	/	/	/	/
Cc1ccc(C)c(N2CC(O)(c3cccs3)[N+]3=C2CCCC3)c1 (stereo not drawn)	i	i	i	i	i	/	/	/	/
COCCNC(=O)c1ccc(C)cc1C	-5.31*	i	i	i	i	72.9%*	i	i	i
CC(=O)c1cccc(Nc2nc(-c3sc(C)nc3C)cs2)c1	i	i	i	i	i	/	/	/	/
COc1ccc(-n2nnnc2S(=O)(=O)Cc2ccc(C(=O)O)cc2)cc1	-8.25*	i	i	i	i	i	i	i	i
COc1cc(C(c2c(C)n(C)n(-c3ccccc3)c2=O)c2c(C)n(C)n(-c3ccccc3)c2=O)cc(Br)c1O	i	i	i	i	i	/	/	/	/
O=C1CCCN1CCCNCC(O)c1ccccc1 (stereo not drawn)	i	i	i	i	i	/	/	/	/
Cc1ccccc1NC(=O)C1C2/C=C\CCCCC21 (stereo not drawn)	-4.53*	i	i	i	i	i	i	i	i
